According to ChEMBL document CHEMBL1687894, “Design, synthesis and evaluation of 3-methylene-substituted indolinones as antimalarials” (Eur J Med Chem, 2011):

Columns and labels:
Falcipain 2 = target: T1, Falcipain 2 (Plasmodium falciparum, UniProt Q9N6S8); assay: Inhibition of Plasmodium falciparum falcipain 2 incubated with compound for 10 mins before addition of 25 uM Z-Leu-Arg-AMC substrate by fluorescence spectrophotometry
T1 sequence (Q9N6S8 whole entry): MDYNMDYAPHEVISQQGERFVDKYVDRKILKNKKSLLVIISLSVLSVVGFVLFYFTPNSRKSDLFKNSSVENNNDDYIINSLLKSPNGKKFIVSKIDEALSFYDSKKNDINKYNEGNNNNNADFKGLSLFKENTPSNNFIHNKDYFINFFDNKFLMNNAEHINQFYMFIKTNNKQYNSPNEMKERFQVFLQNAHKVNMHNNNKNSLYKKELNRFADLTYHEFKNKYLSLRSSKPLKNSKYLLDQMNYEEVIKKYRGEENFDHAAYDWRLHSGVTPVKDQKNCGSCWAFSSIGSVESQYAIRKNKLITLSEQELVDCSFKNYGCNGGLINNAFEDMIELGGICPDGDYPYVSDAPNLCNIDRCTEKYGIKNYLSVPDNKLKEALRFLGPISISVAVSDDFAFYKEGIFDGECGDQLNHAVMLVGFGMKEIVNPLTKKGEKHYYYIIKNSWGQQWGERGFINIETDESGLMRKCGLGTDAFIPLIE
Procedure, shortened: (§1)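 Run at 25 °C in 100 mM sodium acetate pH 6.0 with 5 mM DTT and 0.75% DMSO. Enzyme was preincubated 10 min with compound diluted from DMSO, then Z-Leu-Arg-AMC was added and fluorescence was read immediately. Eight inhibitor concentrations were made by fivefold serial dilution. IC50 was fitted to percent inhibition versus a no-inhibitor control against log concentration.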

Plasmodium falciparum = assay: Antiplasmodial activity against chloroquine-resistant Plasmodium falciparum W2 infected in human red blood cells assessed as inhibition of ring-stage parasite growth after 48 hrs by flow cytometry; format: functional, organism-based; conditions: W2, 48 h
[1] = target: T2, Cysteine protease falcipain-3 (Plasmodium falciparum, UniProt Q9NAW4); assay: Inhibition of Plasmodium falciparum falcipain 3 incubated with compound for 10 mins before addition of 25 uM Z-Leu-Arg-AMC substrate by fluorescence spectrophotometry; procedure, shortened: as §1
T2 sequence (Q9NAW4 whole entry): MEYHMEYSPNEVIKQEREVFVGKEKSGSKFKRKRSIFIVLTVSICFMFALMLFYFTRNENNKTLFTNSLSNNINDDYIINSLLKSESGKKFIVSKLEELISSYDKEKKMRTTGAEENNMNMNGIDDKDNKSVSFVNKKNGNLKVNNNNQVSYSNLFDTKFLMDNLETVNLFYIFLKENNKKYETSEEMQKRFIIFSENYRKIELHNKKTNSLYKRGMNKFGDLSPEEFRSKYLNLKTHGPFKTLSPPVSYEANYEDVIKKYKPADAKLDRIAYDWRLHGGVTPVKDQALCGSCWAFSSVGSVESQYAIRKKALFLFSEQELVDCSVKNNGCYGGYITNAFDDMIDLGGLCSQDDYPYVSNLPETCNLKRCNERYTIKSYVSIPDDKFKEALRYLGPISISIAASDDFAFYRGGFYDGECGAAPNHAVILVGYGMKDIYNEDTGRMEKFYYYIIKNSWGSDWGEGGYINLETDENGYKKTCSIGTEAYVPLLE

Structure (SMILES)	IC50 (Falcipain 2)	IC50 (Plasmodium falciparum)	IC50 [1]
CN(C)C=C1C(=O)Nc2ccccc21	> 50 µM	> 50 µM	–
CC(C)C[C@H](NC(=O)[C@H]1O[C@@H]1C(=O)O)C(=O)NCCCCN=C(N)N [E-64]	0.112 µM	–	0.481 µM
CC(C)CCNC(=O)[C@H](CC(C)C)NC=C1C(=O)Nc2ccccc21	> 50 µM	30.7 µM	> 50 µM
CC(C)CCNC(=O)CNC=C1C(=O)Nc2ccccc21	> 50 µM	26.7 µM	> 50 µM
O=C1Nc2ccc(Cl)cc2C1=CNCCCNc1ccnc2cc(Cl)ccc12	> 50 µM	0.2 µM	–
O=C1Nc2ccccc2C1=CNc1ccccc1	> 50 µM	> 10 µM	–
O=C1Nc2ccccc2C1=CNCCCNc1ccnc2cc(Cl)ccc12	> 50 µM	0.42 µM	–
O=C1Nc2cc(Cl)ccc2C1=CNCCCNc1ccnc2cc(Cl)ccc12	> 50 µM	0.18 µM	–
CN(C)C=C1C(=O)N(C)c2ccccc21	> 50 µM	> 50 µM	–
CN(C)C=C1C(=O)Nc2ccc(Cl)cc21	> 50 µM	> 50 µM	–
CCOC(=O)[C@H](Cc1ccccc1)NC=C1C(=O)Nc2ccccc21	> 50 µM	> 10 µM	–
CC(C)CCNC(=O)[C@H](CCc1ccccc1)NC=C1C(=O)Nc2c(Cl)cccc21	44 µM	13.4 µM	> 50 µM
CN(C)C=C1C(=O)Nc2c(Cl)cccc21	> 50 µM	> 50 µM	–
CC(C)CCNC(=O)[C@H](CCc1ccccc1)NC=C1C(=O)Nc2ccccc21	49.9 µM	18.6 µM	> 50 µM
CC(C)CCNC(=O)[C@H](CC(C)C)NC=C1C(=O)Nc2ccc(Cl)cc21	44.1 µM	18.7 µM	> 50 µM
CC(C)CCNC(=O)[C@H](CC(C)C)NC=C1C(=O)Nc2c(Cl)cccc21	42.1 µM	15.7 µM	> 50 µM
CN(C)C=C1C(=O)Nc2cc(Cl)ccc21	> 50 µM	> 50 µM	–
O=C1Nc2c(Cl)cccc2C1=CNCCNc1ccnc2cc(Cl)ccc12	–	0.14 µM	–
CCOC(=O)CNC=C1C(=O)Nc2ccccc21	> 50 µM	10.8 µM	–
CC(C)CCNC(=O)[C@H](Cc1ccccc1)NC=C1C(=O)Nc2ccc(Cl)cc21	43.3 µM	> 50 µM	> 50 µM
CN1C(=O)C(=CNCCCNc2ccnc3cc(Cl)ccc23)c2ccccc21	> 50 µM	0.29 µM	–
O=C1Nc2ccccc2C1=CSCc1ccccc1	> 50 µM	> 10 µM	–
O=C1Nc2c(Cl)cccc2C1=CNCCCNc1ccnc2cc(Cl)ccc12	> 50 µM	0.17 µM	–
CC(C)CCNC(=O)[C@H](CC(C)C)NC=C1C(=O)N(C)c2ccccc21	> 50 µM	23.5 µM	> 50 µM
CC(C)CCNC(=O)[C@H](CC(C)C)NC=C1C(=O)Nc2cc(Cl)ccc21	48.5 µM	15.9 µM	> 50 µM
